The full list was thinned out, with hits kept by preference.
bCat KO growth: beta-catenin-lacking colon tumor cell growth suppression | hit rate 1.5% among 140,000 | HCT116 beta-catenin knockout viability, CellTiter-Glo, 60 h; active compounds read low | viability, % at 10 µM;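 active = viability at or under a set limit, the compound median less 4 SD, cut at about 6% in these data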;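 also: 0% = Hyamine 1622 control at 20 µM and 100% = untreated cell control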
HUVEC inhibit: human endothelial cell proliferation inhibition; HUVEC proliferation, CellTiter-Glo luminescence, 72 h; active compounds read low; viability, % at 10 µM (by protocol); hit rate 1.1% among 86,000;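 active = viability at or below 30%; inactive = viability above 30%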;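 also: 100% = median luminescence of DMSO-only cell control wells on each plate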
Lung fibro prol: blocks proliferation of human lung fibroblasts; LL 47 human lung fibroblast viability, ATP luminescence; active compounds read low; viability, % at 10 µM; hit rate 1.1% among 85,000; AID 719;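 active = viability at or below 50% in the single dose screen; inactive = viability above 50%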;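 also: compound exposure lasted 72 h before the ATP readout; 100% = median luminescence of untreated cell-only wells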
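Assay system: human lung fibroblast line LL 47, low passage. Input: 1,150 fibroblasts seeded per well. Times: overnight cell rest, 72 h compound treatment at 37 °C. Evaluation: % viability of median cell-only signal. Technique: luminescent ATP detection, CellTiter-Glo. Control set: cell-only wells, no compound.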
PTEN del growth: suppresses growth of cells with PTEN deletion; hit rate 1.2% among 140,000; AID 827; viability, % at 10 µM; HCT116 PTEN-null viability, CellTiter-Glo, 60 h; active compounds read low;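 active = viability at or below a set limit, 4 SD under the median of all tested compounds, cut at about 3.7% in these data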;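 also: PTEN knockout HCT116 line with beta catenin targeted HCT116 as companion control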
Calb biofilm kill: kills Candida albicans biofilms; inhibition, % at 6 µM; hit rate 0.14% among 85,000; AID 834; C. albicans biofilm + clotrimazole, Alamar Blue;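 active = inhibition above 20%; inactive = inhibition below 20%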;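 also: preformed 24 hr biofilms exposed to compound for 48 hr; 0% = biofilm without compound and 100% = blank killed by clotrimazole plus chlorhexidine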
H69AR inhibit: blocks growth of human H69AR lung tumor cells; viability, % at 10 µM; hit rate 6% among 85,000; H69AR lung tumor viability, ATP luminescence, 72 h; active compounds read low;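 active = viability at or below 40%; inactive = viability above 40%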;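 also: multidrug resistant small cell line overexpressing MRP-1 efflux transporter; 100% = mean luminescence of untreated control wells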
An asterisk follows results filed as active; nt = no result given.

SMILES	bCat KO growth	HUVEC inhibit	Lung fibro prol	PTEN del growth	Calb biofilm kill	H69AR inhibit
O=C(Nc1nc2ccc(S(=O)(=O)N3CCCC3)cc2s1)c1cccs1	90.1	59.4	89.4	91.0	6.1	36.4*
O=C(N/N=C/c1ccc([N+](=O)[O-])o1)c1cc(-c2ccncc2)nc2ccccc12	2.8*	nt	nt	3.3*	nt	nt
OC(CNC1CCCCC1)COCCOc1ccc(Br)cc1 (stereo not given)	76.5	nt	nt	72.0	nt	nt
C=CCn1c(=NC(=O)c2ccccc2[N+](=O)[O-])sc2cc(S(C)(=O)=O)ccc21	76.6	nt	nt	62.1	nt	nt
O=S(=O)(c1ccc2c(c1)OCCO2)N1CCC(n2cnc3cc(F)ccc32)CC1	80.4	96.4	92.3	79.1	12.8	68.2
Cc1c(C(=O)N2CCOCC2)sc2ncnc(N3CCc4ccccc4C3)c12	92.9	87.5	96.4	80.1	7.2	63.5
CC1(C)Cc2c(sc3nc(-c4ccccc4)n(N)c(=O)c23)CO1	81.9	114.1	99.5	89.2	4.4	93.6
CC(C)CC(=O)Nc1ccc2c3c(cccc13)CC2	91.7	nt	nt	90.7	nt	nt
Cc1ccc(-c2nc(N/N=C/c3cccnc3)c3ccccc3n2)cc1	72.5	57.3	50.4	78.7	-2.7	25.6*
Cc1ccccc1C(=O)Nc1ccccc1	87.7	98.2	104.5	92.5	1.1	110.2
COC(=O)C(NC(=O)c1ccc(C)cc1)(Nc1cccc(C)n1)C(F)(F)F (stereo not given)	93.0	101.7	98.6	87.0	8.2	97.9
COc1ccc(-c2csc(N(CC3CCCO3)C(=O)c3cccs3)n2)cc1 (stereo not given)	50.9	99.8	99.5	50.6	3.4	76.4
CC(=O)Nc1ccc(N2C(C(C)=O)=NN(c3ccccc3)C2c2cccs2)cc1 (stereo not given)	90.5	104.2	101.9	91.3	7.2	79.5
C=CCn1c(SCc2ccc(C(=O)OC)cc2)nnc1-c1sc(N)nc1C	97.7	nt	nt	96.1	nt	nt
CC(C)(C)S(=O)(=O)c1nc2ccccc2s1	91.5	90.4	98.5	95.7	-2.4	79.4
Cc1cc(C)n(-c2nc(Nc3ccccc3)nc(-n3nc(C)cc3C)n2)n1	92.4	90.5	99.0	96.7	1.2	96.7
CCn1c(SCC(=O)N2c3ccccc3CCc3ccccc32)nc2c1c(=O)n(C)c(=O)n2C	nt	94.4	98.5	nt	2.5	14.3*
CCOC(=O)N1CCC(Nc2cc(C)nc3c(-c4ccccc4OC)c(C)nn23)CC1	50.3	73.7	90.0	67.2	-1.5	37.1*
CC(C)OC(=O)c1ccc(NC(=O)c2ccco2)cc1	84.2	103.8	101.4	87.3	1.6	93.1
CCn1ncc(C2=NOC(C(=O)NCc3ccc(Cl)cc3)C2)c1C (stereo not given)	16.6	55.6	66.7	18.3	2.4	37.0*
Cc1nc(N2CCN(C(=O)c3ccc(Cl)cc3)CC2)c(C#N)c2c1COC(C)(C)C2	65.8	99.3	94.7	70.2	10.6	37.4*
CC1(C)OC(=O)C(=CNC(Cc2c[nH]c3ccccc23)C(=O)O)C(=O)O1 (stereo not given)	83.6	94.6	99.2	96.3	0.0	nt
COC(=O)c1cc(C(=O)c2ccc(Cl)cc2Cl)cn1C	89.4	nt	nt	83.2	nt	nt
O=C1C=C(Nc2ccc(Cl)cc2)CC(c2ccco2)C1 (stereo not given)	49.0	78.8	87.6	45.1	5.2	25.5*
CCCn1nc(C(=O)Oc2ccc3c(C)cc(=O)oc3c2)c2ccccc2c1=O	93.5	nt	nt	98.8	nt	nt
SMILES	bCat KO growth	HUVEC inhibit	Lung fibro prol	PTEN del growth	Calb biofilm kill	H69AR inhibit
CCn1cc(C(=O)O)c(=O)c2cc(F)c(N3CCN(S(=O)(=O)c4ccc(NC(=O)OC)cc4)CC3)cc21	15.5	nt	nt	19.0	nt	nt
Cc1ccc(C)c(NC(=O)C(Sc2nnc(-c3cccs3)o2)c2ccccc2)c1 (stereo not given)	84.0	nt	nt	86.2	nt	nt
O=C(/C=C\c1ccccc1OC(=O)c1ccccc1F)c1cc2ccccc2o1	3.3*	nt	nt	2.0*	nt	nt
COC(=O)[C@@]1(Cc2ccc(F)cc2)[C@H]2c3cc(C(=O)N(C)C)n(Cc4ccc(OC(F)(F)F)cc4)c3C[C@H]2CN1C(=O)c1ccccc1	6.6	nt	nt	11.2	nt	nt
Cc1ccc2nc(NC(=O)/C=C/c3ccc4c(c3)OCO4)sc2c1	7.5	nt	nt	1.2*	nt	nt
CN1/C(=C/C(=O)c2nc(S(C)(=O)=O)ncc2Cl)C(C)(C)c2ccccc21	2.0*	24.3	18.5*	2.6*	4.9	0.6*
O=C(Nc1nnc(CC(=O)N2CCCC2)s1)c1cnccn1	nt	90.5	113.5	nt	2.6	93.3
O=C1CC(=C2c3ccccc3-c3ccccc32)C(=O)N1CCN1CCN(c2cccc(Cl)c2)CC1	nt	86.1	100.1	nt	7.9	82.1
COc1ccc(-n2c(COc3cccc4ccccc34)nnc2SCC(=O)NCc2ccco2)cc1	83.2	67.0	95.7	97.4	1.1	81.1
COc1ccc(OC)c(S(=O)(=O)NC(C)(C)C)c1	86.5	95.0	105.9	80.4	5.5	95.2
O=C(N/N=C/c1sc2ccccc2c1O)c1cccc2ccccc12	4.1*	nt	nt	4.3	nt	nt
CCC(=O)Nc1cc(C)c(NC(=O)c2ccccc2OC)cn1	115.9	90.7	113.0	110.0	0.8	101.7
Cc1ccc(S(=O)(=O)ON=C2CCN(S(=O)(=O)c3ccccc3)CC2)cc1	92.0	nt	nt	100.4	nt	nt
COc1ccccc1NC(=S)NCc1ccc2c(c1)OCO2	83.9	nt	nt	95.8	nt	nt
COCCOC(=O)c1[nH]c2c(c1C)C(=O)CC(c1cc(OC)ccc1OC)C2 (stereo not given)	40.0	nt	nt	31.2	nt	nt
CCC(C)(C)NC(=O)C(c1ccccc1)N(Cc1cccs1)C(=O)Cn1nnc2ccccc21 (stereo not given)	nt	97.2	107.1	nt	7.5	65.4
CCOC(=O)c1nnc(-c2ccccc2)nc1Sc1c(Cl)cccc1Cl	22.6	68.1	89.5	55.1	4.9	1.9*
O=[N+]([O-])c1c(NCCCO)cc(Sc2nc3ccccc3s2)c2nonc12	2.3*	nt	nt	3.6*	nt	nt
C=CCN1C(=O)C2(NNc3ccccc3O2)c2ccccc21 (stereo not given)	77.3	22.8*	75.5	75.2	2.6	12.7*
CCOC(=O)c1oc2ccc(CNC3CCCCC3)c(Cl)c2c1C	46.4	29.3*	94.7	58.9	8.6	18.3*
CSc1ccc(C2C(C#N)=C(N)Oc3cc4c(cc32)OCO4)cc1 (stereo not given)	34.7	58.6	63.2	21.2	-1.0	18.3*
O=C(Cc1sc(-c2ccccc2Cl)nc1-c1ccccc1)Nc1ccc(F)cc1	78.7	78.6	44.8*	84.5	4.2	10.8*
COc1ccc(OCC(O)Cn2c(=N)n(Cc3ccccc3)c3ccccc32)cc1 (stereo not given)	0.8*	73.2	60.3	1.4*	2.1	82.4
Cn1c(=O)c2c(nc(NCCCN3CCOCC3)n2Cc2ccc(Cl)cc2)n(C)c1=O	nt	95.3	103.9	nt	3.3	91.6
CC(=O)C1=C(C)NC(SCC(=O)c2ccc(Cl)cc2)=C(C#N)C1c1ccco1 (stereo not given)	55.5	63.2	nt	49.5	7.9	28.7*
SMILES	bCat KO growth	HUVEC inhibit	Lung fibro prol	PTEN del growth	Calb biofilm kill	H69AR inhibit
COC(=O)[C@H](CCSC)NC(=O)NCc1ccc(S(N)(=O)=O)cc1	104.9	89.8	99.2	104.1	1.8	1.9*
Cc1ccc(S(=O)(=O)Nc2ccc(NC(=O)Nc3cccc(C(F)(F)F)c3)cc2)cc1	1.2*	nt	nt	1.6*	nt	nt
CCOc1ccc(C2C(C(=O)c3cccs3)=C(O)C(=O)N2CCCn2ccnc2)cc1 (stereo not given)	nt	98.1	104.3	nt	-0.5	107.6
CC(C)(C)C1=C(C#N)C(c2cc3c(cc2Br)OCO3)C(C#N)=C(N)O1 (stereo not given)	nt	81.5	85.0	nt	5.3	45.9
CCC(C)NC(=O)c1c(N)n(/N=C/c2cccnc2)c2nc3ccccc3nc12 (stereo not given)	34.1	3.4*	88.8	26.9	7.9	89.6
CCn1c(SC)nnc1-c1sc2cc(Cl)ccc2c1Cl	76.9	93.6	95.2	82.5	-1.5	78.0

High-throughput results deposited in PubChem by several laboratories.
